# Laboratory results taken from ChEMBL document CHEMBL1629636, “In vitro susceptibility of Borrelia spielmanii to antimicrobial agents commonly used for treatment of Lyme disease” (2009).
# How the values were obtained:
# Borrelia spielmanii [1] = test: Antimicrobial activity against Borrelia spielmanii isolate PMew after 72 hrs by colorimetric assay; type: functional; settings: Borreliella spielmanii
# In short: (§1)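 Tested in microtiter trays preloaded with lyophilized antibiotics; clinical isolates were low-passage (10 to 20 passages). MIC was read by colorimetric assay after 72 h. MBC was defined as 100% killing in liquid medium at 72 h: aliquots from vials showing no growth were diluted 1:1,000 in BSK and checked for regrowth after 3 weeks of subculture. Values are medians of three independent experiments on separate days.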
# Borrelia spielmanii [2] = test: Antimicrobial activity against Borrelia spielmanii isolate PSig2 after 72 hrs by colorimetric assay; type: functional; settings: Borreliella spielmanii, isolate PSig2, 72 h; in short: as §1
# Borrelia spielmanii [3] = test: Antimicrobial activity against Borrelia spielmanii isolate PC-Eq17 after 72 hrs by colorimetric assay; type: functional; settings: Borreliella spielmanii, isolate PC-Eq17, 72 h; in short: as §1
# Borrelia spielmanii [4] = test: Antimicrobial activity against Borrelia spielmanii isolate PHap after 72 hrs by colorimetric assay; type: functional; settings: Borreliella spielmanii; in short: as §1
# Borrelia spielmanii [5] = test: Antimicrobial activity against Borrelia spielmanii isolate PJes after 72 hrs by colorimetric assay; type: functional; settings: Borreliella spielmanii; in short: as §1
# Borrelia spielmanii [6] = test: Antimicrobial activity against Borrelia spielmanii isolate PAnz after 72 hrs by colorimetric assay; type: functional; settings: Borreliella spielmanii; in short: as §1
# Borrelia spielmanii [7] = test: Antimicrobial activity against Borrelia spielmanii isolate PMai after 72 hrs by colorimetric assay; type: functional; settings: Borreliella spielmanii; in short: as §1
# [8] = Antimicrobial activity against Borrelia spielmanii A14S after 72 hrs by colorimetric assay; type: functional; settings: Borreliella spielmanii
# In short: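 Low-passage isolates (10 to 20 passages) grown in BSK medium were tested in microtiter trays precoated with lyophilized antimicrobials. MIC was read colorimetrically after 72 h. Independent experiments were run on three different days, and the MIC reported is the median of the three.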
# Borrelia spielmanii [9] = test: Antimicrobial activity against Borrelia spielmanii isolate TIsar2 after 72 hrs by colorimetric assay; type: functional; settings: Borreliella spielmanii, isolate TIsar2, 72 h; in short: as §1
# Borrelia spielmanii [10] = test: Antimicrobial activity against Borrelia spielmanii isolate TIsar3 after 72 hrs by colorimetric assay; type: functional; settings: Borreliella spielmanii, isolate TIsar3, 72 h; in short: as §1
# [11] = Antimicrobial activity against Borrelia burgdorferi B31 after 72 hrs by colorimetric assay; type: functional; settings: Borreliella burgdorferi; in short: as §1
# Borrelia burgdorferi = test: Antimicrobial activity against Borrelia burgdorferi isolate LW2 after 72 hrs by colorimetric assay; type: functional; settings: Borreliella burgdorferi, isolate LW2, 72 h; in short: as §1
# Borrelia afzelii [12] = test: Antimicrobial activity against Borrelia afzelii isolate FEM1 after 72 hrs by colorimetric assay; type: functional; settings: Borreliella afzelii, isolate FEM1, 72 h; in short: as §1
# Borrelia afzelii [13] = test: Antimicrobial activity against Borrelia afzelii isolate G600 after 72 hrs by colorimetric assay; type: functional; settings: Borreliella afzelii, isolate G600, 72 h; in short: as §1
# Borrelia afzelii [14] = test: Antimicrobial activity against Borrelia afzelii isolate G1039 after 72 hrs by colorimetric assay; type: functional; settings: Borreliella afzelii, isolate G1039, 72 h; in short: as §1
# Borrelia garinii [15] = test: Antimicrobial activity against Borrelia garinii isolate PSth after 72 hrs by colorimetric assay; type: functional; settings: Borreliella garinii; in short: as §1
# Borrelia garinii [16] = test: Antimicrobial activity against Borrelia garinii isolate M2094 after 72 hrs by colorimetric assay; type: functional; settings: Borreliella garinii, isolate M2094, 72 h; in short: as §1
# Borrelia garinii [17] = test: Antimicrobial activity against Borrelia garinii isolate G1 after 72 hrs by colorimetric assay; type: functional; settings: Borreliella garinii, isolate G1, 72 h; in short: as §1
# Staphylococcus aureus = test: Antimicrobial activity against Staphylococcus aureus ATCC 29213 after 72 hrs by colorimetric assay; type: functional; settings: ATCC 29213, 72 h
# In short: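 Quality-control MIC followed the CLSI method with two changes: BSK medium was used, and the antibiotic-medium preparation was preincubated for 48 h before testing. Tests were run on three different days, and the MIC reported is the median of the three.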
# Borrelia spielmanii [18] = test: Antimicrobial activity against Borrelia spielmanii isolate PC-Eq17 after 120 hrs by colorimetric assay; type: functional; settings: Borreliella spielmanii, isolate PC-Eq17, 120 h
# Borrelia spielmanii [19] = test: Antimicrobial activity against Borrelia spielmanii isolate PC-Eq17 assessed as reduction in bacterial count at 2 ug/ml after 72 hrs; type: functional, Borreliella spielmanii; design: scale not given: the % may be the effect or the level left
# In short: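 Time-kill assay: the isolate was exposed to ceftriaxone for up to 120 h. Growth was followed by conventional counts of morphologically intact motile cells and compared with a drug-free growth control. Values are means of two independent experiments run on different days.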
# Borrelia = test: Antimicrobial activity against Borrelia clinical isolate after 72 hrs by colorimetric assay; type: functional; settings: for MIC90: Borrelia, 72 h; in short: as §1
smiles,measurement,setting,value
CO/N=C(\C(=O)N[C@@H]1C(=O)N2C(C(=O)O)=C(CSc3nc(=O)c(O)nn3C)CS[C@H]12)c1csc(N)n1 [CEFTRIAXONE],MBC,Borrelia spielmanii [1],4 µg/mL
same,MIC,Borrelia spielmanii [1],0.125 µg/mL
same,MBC,Borrelia spielmanii [2],1 µg/mL
same,MIC,Borrelia spielmanii [2],0.0312 µg/mL
same,MBC,Borrelia spielmanii [3],2 µg/mL
same,MIC,Borrelia spielmanii [3],0.0312 µg/mL
same,MBC,Borrelia spielmanii [4],2 µg/mL
same,MIC,Borrelia spielmanii [4],0.0625 µg/mL
same,MBC,Borrelia spielmanii [5],2 µg/mL
same,MIC,Borrelia spielmanii [5],0.0312 µg/mL
same,MBC,Borrelia spielmanii [6],1 µg/mL
same,MIC,Borrelia spielmanii [6],0.0156 µg/mL
same,MBC,Borrelia spielmanii [7],4 µg/mL
same,MIC,Borrelia spielmanii [7],0.0625 µg/mL
same,MBC,[8],0.5 µg/mL
same,MIC,[8],0.0312 µg/mL
same,MBC,Borrelia spielmanii [9],0.5 µg/mL
same,MIC,Borrelia spielmanii [9],0.0156 µg/mL
same,MBC,Borrelia spielmanii [10],0.5 µg/mL
same,MIC,Borrelia spielmanii [10],0.0625 µg/mL
same,MBC,[11],2 µg/mL
same,MIC,[11],0.0312 µg/mL
same,MBC,Borrelia burgdorferi,4 µg/mL
same,MIC,Borrelia burgdorferi,0.0312 µg/mL
same,MBC,Borrelia afzelii [12],2 µg/mL
same,MIC,Borrelia afzelii [12],0.0625 µg/mL
same,MBC,Borrelia afzelii [13],0.5 µg/mL
same,MIC,Borrelia afzelii [13],0.0625 µg/mL
same,MBC,Borrelia afzelii [14],0.5 µg/mL
same,MIC,Borrelia afzelii [14],0.0312 µg/mL
same,MBC,Borrelia garinii [15],2 µg/mL
same,MIC,Borrelia garinii [15],0.0312 µg/mL
same,MBC,Borrelia garinii [16],2 µg/mL
same,MIC,Borrelia garinii [16],0.0312 µg/mL
same,MBC,Borrelia garinii [17],2 µg/mL
same,MIC,Borrelia garinii [17],0.0312 µg/mL
same,MIC,Staphylococcus aureus,4 µg/mL
same,MBC,Borrelia spielmanii [18],2 µg/mL
same,Activity,Borrelia spielmanii [19],99.9%
same,MBC90,Borrelia,4 µg/mL
same,MIC90,Borrelia,0.0625 µg/mL
CC[C@H]1OC(=O)[C@H](C)[C@@H](O[C@H]2C[C@@](C)(OC)[C@@H](O)[C@H](C)O2)[C@H](C)[C@@H](O[C@@H]2O[C@H](C)C[C@H](N(C)C)[C@H]2O)[C@](C)(O)C[C@@H](C)C(=O)[C@H](C)[C@@H](O)[C@]1(C)O [ERYTHROMYCIN],MBC,Borrelia spielmanii [1],2 µg/mL
same,MIC,Borrelia spielmanii [1],0.0312 µg/mL
same,MBC,Borrelia spielmanii [2],2 µg/mL
same,MIC,Borrelia spielmanii [2],0.0079 µg/mL
same,MBC,Borrelia spielmanii [3],4 µg/mL
same,MIC,Borrelia spielmanii [3],0.0156 µg/mL
same,MBC,Borrelia spielmanii [4],2 µg/mL
same,MIC,Borrelia spielmanii [4],0.0079 µg/mL
same,MBC,Borrelia spielmanii [5],1 µg/mL
same,MIC,Borrelia spielmanii [5],0.0156 µg/mL
same,MBC,Borrelia spielmanii [6],2 µg/mL
same,MIC,Borrelia spielmanii [6],0.0079 µg/mL
same,MBC,Borrelia spielmanii [7],1 µg/mL
same,MIC,Borrelia spielmanii [7],0.0079 µg/mL
same,MBC,[8],2 µg/mL
same,MIC,[8],0.0156 µg/mL
same,MBC,Borrelia spielmanii [9],1 µg/mL
same,MIC,Borrelia spielmanii [9],0.0312 µg/mL
same,MBC,Borrelia spielmanii [10],2 µg/mL
same,MIC,Borrelia spielmanii [10],0.0312 µg/mL
same,MBC,[11],4 µg/mL
same,MIC,[11],0.0312 µg/mL
same,MBC,Borrelia burgdorferi,4 µg/mL
same,MIC,Borrelia burgdorferi,0.0312 µg/mL
same,MBC,Borrelia afzelii [12],2 µg/mL
same,MIC,Borrelia afzelii [12],0.0312 µg/mL
same,MBC,Borrelia afzelii [13],2 µg/mL
same,MIC,Borrelia afzelii [13],0.0312 µg/mL
same,MBC,Borrelia afzelii [14],2 µg/mL
same,MIC,Borrelia afzelii [14],0.0156 µg/mL
same,MBC,Borrelia garinii [15],4 µg/mL
same,MIC,Borrelia garinii [15],0.0312 µg/mL
same,MBC,Borrelia garinii [16],4 µg/mL
same,MIC,Borrelia garinii [16],0.0312 µg/mL
same,MBC,Borrelia garinii [17],4 µg/mL
same,MIC,Borrelia garinii [17],0.0156 µg/mL
same,MIC,Staphylococcus aureus,0.25 µg/mL
same,MBC90,Borrelia,4 µg/mL
same,MIC90,Borrelia,0.0312 µg/mL
